Our source for the LC50 values is ChEMBL document CHEMBL5500359, “Identification of a new bisindolinone arresting IGROV1 cells proliferation” (Eur J Med Chem, 2024).

Usually LC50 stands for the concentration that kills 50% of the test population.

Holding throughout (format): functional
In experiment [1] the test system is Melanoma cell line. Nature of the experiment: Cytotoxicity against human Melanoma cells incubated for 48 hrs by SRB assay. The essentials: (§1)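 NCI-60 five-concentration screen: lines seeded 5×10^3–4×10^4 cells/well depending on line; compound diluted in fresh medium at scalar concentrations 0–100 or 0–1000 μM; 48 h exposure, in situ fixation, sulforhodamine B protein staining, optical density read; GI50, TGI and LC50 per NCI procedures; panel mean = mean graph midpoint.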

Experiment [2] concerns NSCLC. Nature of the experiment: Cytotoxicity against human NSCLC cells incubated for 48 hrs by SRB assay. A digest of the protocol: as §1
For orientation: In SRB staining, fixed cells bind dye roughly in proportion to their protein.

For experiment [3], the system named is Prostatic carcinoma cell. Kind of experiment: Cytotoxicity against human Prostate carcinoma cells incubated for 48 hrs by SRB assay. The essentials: as §1

On to `O=C1Nc2ccc(Cl)cc2/C1=C\c1ccc2ccc3ccc(/C=C4/C(=O)Nc5ccc(Cl)cc54)nc3c2n1`, for which the LC50 in experiment [1] is 51.3 µM; in experiment [2] it was 52.5 µM.

Regarding `Cc1cc2c(cc1O)/C(=C\c1cc(C(C)(C)C)cc(C=O)c1O)C(=O)N2`, the LC50 in experiment [1] worked out at 37.1 µM; in experiment [2] it was 51.3 µM; in experiment [3] it was 57.5 µM.

On to `COc1cc2c(c(OC)c1OC)C(=Cc1cc(C(C)(C)C)cc(/C=C3\C(=O)Nc4cc(OC)c(OC)c(OC)c43)c1O)C(=O)N2`, for which the LC50 in experiment [1] was determined as 8.13 µM; in experiment [2], 14.8 µM; in experiment [3], 12.6 µM.

With `COc1cc2c(cc1C)NC(=O)/C2=C/c1ccc2ccc3ccc(/C=C4/C(=O)Nc5cc(C)c(OC)cc54)nc3c2n1`, the LC50 came to 55 µM in experiment [1] and 52.5 µM in experiment [2].

In the case of `COc1cc2c(/C=C3/C(=O)N(C)c4cc5c(cc43)/C(=C\c3c(Cl)[nH]c4cc(C)c(OC)cc34)C(=O)N5C)c(Cl)[nH]c2cc1C`, the figures for the LC50 in experiment [1], in experiment [2] and in experiment [3] were 22.4 µM, 51.3 µM and 20.4 µM, respectively.

As for `CC(C)(C)c1cc(/C=C2/C(=O)Nc3cccc(F)c32)c(O)c(/C=C2/C(=O)Nc3cccc(F)c32)c1`, the LC50 in experiment [1] is 13.2 µM; in experiment [2], 15.8 µM; in experiment [3], 36.3 µM.

As for `O=C1Nc2cc(Cl)ccc2/C1=C\c1cccc(/C=C2/C(=O)Nc3cc(Cl)ccc32)c1`, the values for the LC50 in experiment [1], in experiment [2] and in experiment [3] were 19.5 µM, 45.7 µM and 28.2 µM, respectively.

On to `CC(C)(C)c1cc(/C=C2/C(=O)Nc3cc(Cl)ccc32)c(O)c(/C=C2/C(=O)Nc3cc(Cl)ccc32)c1`, for which the values for the LC50 in experiment [1], in experiment [2] and in experiment [3] were 30.9 µM, 47.9 µM and 38 µM, respectively.

In the case of `COc1ccc2c(c1)/C(=C\c1cc(C(C)(C)C)cc(/C=C3/C(=O)N(C)c4ccc(OC)cc43)c1O)C(=O)N2C`, the values for the LC50 in experiment [1], in experiment [2] and in experiment [3] were 9.55 µM, 31.6 µM and 67.6 µM, respectively.

With `O=C1Nc2cccc(F)c2/C1=C\c1cccc(/C=C2/C(=O)Nc3cccc(F)c32)c1`, the results for the LC50 in experiment [1], in experiment [2] and in experiment [3] were 9.33 µM, 33.1 µM and 18.6 µM, respectively.

Consider `COc1ccc2[nH]c(Cl)c(/C=C3/C(=O)N(C)c4cc5c(cc43)/C(=C\c3c(Cl)[nH]c4ccc(OC)cc34)C(=O)N5C)c2c1`, for which the results for the LC50 in experiment [1], in experiment [2] and in experiment [3] were 12.9 µM, 24.6 µM and 7.94 µM, respectively.

In the case of `CC(C)(C)c1cc(/C=C2/C(=O)Nc3ccc(F)cc32)c(O)c(/C=C2/C(=O)Nc3ccc(F)cc32)c1`, the results for the LC50 in experiment [1], in experiment [2] and in experiment [3] were 33.9 µM, 47.9 µM and 4.74 µM, respectively.

On to `COc1ccc2c(c1)/C(=C\c1ccc3ccc4ccc(/C=C5/C(=O)N(C)c6ccc(OC)cc65)nc4c3n1)C(=O)N2C`, for which the figures for the LC50 in experiment [1], in experiment [2] and in experiment [3] were 30.2 µM, 85.1 µM and 56.2 µM, respectively.
